# Source: PubChem
# GalR3 antag – blocks the human galanin receptor 3 | O60755 | HEK293 GalR3-CNG cAMP membrane potential fluorescence; galR3 body fused to GalR1 C-terminus | inhibition, % at 3 µM | 360,000 tested, 0.44% active | AID 651719;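 active = inhibition above the screen-wide average plus 3 SD, cut at about 13% in these data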;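 note: forskolin and galanin both at EC90 stimulate the cells; cAMP rise reported by CNG channel membrane potential dye signal; 0% = forskolin plus galanin with DMSO and 100% = forskolin alone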
# OX1R antag-1 – OX1R (human) antagonism. OX1R-expressing cells, FRET antagonist read-out. inhibition, % at 6.6 µM. 330,000 tested, 1.8% active; in the data active = inhibition mostly above about 38%, no sharp cut-off; inactive = mostly below about 40%;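 note: 0% = agonist challenge alone and 100% = reference antagonist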
# Target sequence (O43613 whole entry, looked up): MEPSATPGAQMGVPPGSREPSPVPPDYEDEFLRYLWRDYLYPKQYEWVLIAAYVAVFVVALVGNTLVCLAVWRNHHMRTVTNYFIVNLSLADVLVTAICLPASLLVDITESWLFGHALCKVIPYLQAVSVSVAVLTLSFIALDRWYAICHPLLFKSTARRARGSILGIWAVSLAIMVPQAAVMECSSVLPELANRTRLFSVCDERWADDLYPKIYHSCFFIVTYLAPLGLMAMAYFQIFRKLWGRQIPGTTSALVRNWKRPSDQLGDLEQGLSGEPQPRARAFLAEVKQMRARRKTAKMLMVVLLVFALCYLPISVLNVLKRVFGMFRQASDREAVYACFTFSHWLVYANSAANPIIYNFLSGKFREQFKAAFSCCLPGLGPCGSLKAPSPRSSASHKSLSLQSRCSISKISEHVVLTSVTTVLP
# OX1R antag-2 – antagonists of human orexin 1 receptor; CHO/OX1R cells, Fluo-8 calcium fluorescence, orexin A; O43613; inhibition, % at 5 µM; 330,000 tested, 0.43% active;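 active = inhibition above its plate's threshold, mean inhibition of all tested compounds on the plate plus 3 SD, cut at about 37% in these data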;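 note: 0% = orexin A challenge wells and 100% = SB-334867-A antagonist wells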
# GPR7 antagonist – blocks human GPR7 receptor signaling | P48145 | GPR7-expressing cells, fluorescence antagonist assay | inhibition, % at 4.4 µM | 290,000 tested, 1.1% active; in the data active = inhibition above about 16%, passing the limit was not always enough;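 note: cells stimulated with the agonist NPW; 0% = agonist with vehicle and 100% = vehicle without agonist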
# CHO parental Ca – counter-screen for OX1R antagonists: effect in parental CHO cells. parental CHO-K1, ATP-induced calcium, Fluo-8 fluorescence. inhibition, % at 5.6 µM. 330,000 tested, 0.63% active. AID 463079;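 active = inhibition above that plate's mean sample inhibition plus 3 SD, cut at about 26% in these data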;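 note: 0% = ATP-challenged DMSO wells and 100% = DMSO wells without ATP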
#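 Material: Parental CHO cells | Reagent: ATP | Compound dosing: Single nominal dose of 5.6 µM per compound | Detection: Intracellular calcium via Fluo-8 no-wash fluorescent dye | Read-out: % inhibition of ATP-induced calcium mobilization | Benchmarks: Low control ATP plus DMSO, high control DMSO only | Replicates: Singlicate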
# * hit, by the source's call; . = no result shown. Only some compounds are listed: those with a hit (about 3.1% of all), similar ones and a draw of the others.
SMILES,GalR3 antag,OX1R antag-1,OX1R antag-2,GPR7 antagonist,CHO parental Ca
O=C(N/N=C/c1ccccn1)c1ccc(NC(=O)c2cccc([N+](=O)[O-])c2)cc1,-8,31,-11,-5,-6
COC(=O)C1=C(C)N(Cc2ccccc2C(F)(F)F)C(=NCc2ccccc2C(F)(F)F)NC1c1cccc(C(F)(F)F)c1 (centres undefined),-5,.,.,.,.
CC(C)C[C@H]1COc2cccc(NCCO)c2S(=O)(=O)N1,-7,.,.,.,.
COc1cccc2cc(C(=O)NCC3CCCO3)c(=O)oc12 (centres undefined),1,77*,-8,-10,-4
CNC(=O)/C(C#N)=c1\s/c(=C/C(=O)OC)c(=O)n1-c1ccccc1,-3,69*,-12,-2,-2
COc1cccc(CNC(=O)[C@H]2CCCN2C(=O)[C@H]2CCCN2C(=O)N2CCCCC2)c1,-4,.,.,.,.
COc1cc(/C=C2\SC(=S)N(NS(=O)(=O)c3ccccc3)C2=O)ccc1O,-2,47,24,-9,44*
COCCNC(=O)CN(C(=O)c1ccc(N2CCCC2)nc1)c1ccccc1,-4,24,-2,25*,-3
CC(=O)n1cc(N(C(=O)CCl)c2ccc([N+](=O)[O-])cc2)c2ccccc21,-4,20,6,21*,-15
Nc1ccc(F)c(CN2CCN(c3ncc(Cc4ccccc4)cn3)CC2)c1,-6,.,.,.,.
O=C(NC1CCCC1)C1CCCN1S(=O)(=O)c1cccc2cccnc12 (centres undefined),7,16,-19,13,-1
Cc1c(C(=O)OCC(=O)N(C)Cc2ccc(Cl)cc2)oc2ccccc12,-6,53*,27,.,-34
CSc1cccc(NC(=O)/C=C/c2ccc(Cl)cc2)c1,-5,92*,6,-15,-12
COc1ccc(-c2nc3ncccc3o2)cc1NC(=O)c1cccs1,-7,20,-26,-10,-17
COC(=O)C1=C(C)N(Cc2ccccc2C(F)(F)F)C(=NCc2ccccc2)NC1c1ccc(Cl)cc1 (centres undefined),-5,.,.,.,.
C=C(C)CN1CCN(c2ccc(N3C(=O)CCCC3=O)cc2[N+](=O)[O-])CC1,9,16,-16,14,1
COCCCn1c(=NC(=O)c2ccccc2)c(C#N)cc2c(=O)n3cccc(C)c3nc21,-2,55*,2,-14,10
CCn1c(SCc2nc3scc(-c4ccccc4)c3c(=O)[nH]2)nnc1-c1cccs1,-4,56*,-6,-2,-43
O=S(=O)(Nc1cccc2ncccc12)c1cccs1,.,32,27,5,40*
Cc1c(C)c2ccc(OC(C)C(=O)NCc3ccccn3)cc2oc1=O (centres undefined),-6,11,-9,0,-13
O=C(Nc1ccccc1C(=O)N1CCOCC1)c1ccc([N+](=O)[O-])cc1,-2,47*,-14,-12,-9
Cn1nc(C(F)(F)F)c(-c2ccc(Br)cc2)c1NC(=O)Nc1ccc(F)cc1F,-6,24,46*,-12,33
Cn1c(=O)c(C(=O)COC(=O)c2cc(C3CC3)nc3ccccc23)c(N)n(Cc2ccccc2)c1=O,-4,59,-3,10,-1
Cc1ccc(C(C)C)c(OCC(O)CN2CCc3ccccc3C2)c1 (centres undefined),-12,20,-14,-12,30*
CCCCS(=O)(=O)N1CCCc2nc(-c3ccc(F)cc3)ccc21,-7,.,.,.,.
SMILES,GalR3 antag,OX1R antag-1,OX1R antag-2,GPR7 antagonist,CHO parental Ca
[O-][n+]1c(/C=C/c2ccccc2)ccc2ccccc21,-5,.,.,-6,.
COc1ccc(COC(=O)CCNC(=O)c2ccc(Cl)cc2)cc1,-5,53*,-11,.,-9
O=C(Nc1cc([N+](=O)[O-])ccc1N1CCCC1)c1ccco1,5,65*,-13,-10,-7
CC(=O)c1c(C)[nH]c(C(=O)OCC(=O)Nc2cccc(S(=O)(=O)N(C)C)c2)c1C,-3,-13,-23,-7,-5
O=[N+]([O-])c1ccc(COc2cccc(CO)c2)cc1,-5,.,.,.,.
COc1cccc(-c2cccc3c4c([nH]c23)[C@@H]2C[C@H]3[C@@H](C(=O)N2CC4)[C@H](C)ON3C)c1,-5,.,.,.,.
COCCNc1ncnc2c1cnn2-c1ccc(Cl)cc1,-5,13,4,20*,-4
Cc1cc(C(F)(F)F)c(C#N)c(SCC(=O)Nc2nc3ccccc3s2)n1,0,74*,22,-4,-11
COc1cc(NC(=O)c2cc3ccccc3cc2O)c(OC)cc1Cl,-9,34*,13,11,36*
Cc1ccc2nc(-c3ccc(F)cc3)c(Cc3ccccc3C(F)(F)F)n2c1,-9,.,.,.,.
O=C(Cn1c2[n+](c3ccc(C(F)(F)F)cc31)CCCCC2)Nc1ccc(Br)cc1,.,13,-17,-5,-10
COC(=O)c1cc(C(=O)Nc2ccc(C)cn2)cc([N+](=O)[O-])c1,-5,50*,-26,6,-24
COc1ccc(N)c2c1C(=O)c1ccccc1C2=O,-6,70*,8,3,10
Cn1cccc1C(=O)NC(=O)COC(=O)c1ccc(S(C)(=O)=O)c([N+](=O)[O-])c1,.,33,23,.,9
c1ccc(COc2ccc(-c3sc(Nc4ccccc4)n[n+]3-c3ccccc3)cc2)cc1,.,26,-6,9,0
CC1=C(C(=O)N(C(C)C)C(C)C)CC(CC(=O)NC2CCCC2)C(=O)N1Cc1ccc(C(C)(C)C)cc1 (centres undefined),-10,.,.,.,.
CC(=O)Nc1ccc(/C(C)=N/Nc2nc(N3CCOCC3)nc(N3CCOCC3)n2)cc1,0,22,-31,-6,-16
O=C(Oc1ccc2ccccc2c1)c1ccco1,1,13,-16,6,-9
Cc1c(N2C(=O)/C(=C\c3ccc(N(C)C)cc3)N(C)C2=S)c(=O)n(-c2ccccc2)n1C,-3,64*,24,-2,19
N#Cc1c(-c2ccccc2)nc(SCC(=O)N2c3ccccc3Sc3ccccc32)[nH]c1=O,1,76*,-15,-8,-5
Cc1ccc2nc(C(C)O)[nH]c2c1 (centres undefined),-5,11,1,-2,45*
O=[N+]([O-])c1ccc(COc2cccnc2)cc1,9,38,14,-19,-2
